Experimental data: ChEMBL document CHEMBL1641423, “Novel gratisin derivatives with high antimicrobial activity and low hemolytic activity” (Bioorg Med Chem Lett, 2011)
≈ marks a conversion by molar mass, not a printed value. Where a SMILES comes first, the peptide text is derived from it. [ ]: non-standard residue; d: D form. Orn = NCCC[C@H](N)C(=O)O

Experiments:
Bacillus subtilis = test: Antibacterial activity against Bacillus subtilis NBRC 3513 after overnight incubation by medium dilution method; type: functional
Procedure, shortened: (§1)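 MIC by medium dilution with an inoculum of 10⁶ organisms per ml. Value is the minimum inhibitory concentration.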

Priestia megaterium = test: Antibacterial activity against Bacillus megaterium ATCC 19213 after overnight incubation by medium dilution method; type: functional; procedure, shortened: as §1
[1] = system: Staphylococcus epidermidis; test: Antibacterial activity against Staphylococcus epidermidis NBRC 12993 after overnight incubation by medium dilution method; type: functional; procedure, shortened: as §1
Staphylococcus aureus = test: Antibacterial activity against Staphylococcus aureus NBRC 12732 after overnight incubation by medium dilution method; type: functional; procedure, shortened: as §1
Pseudomonas aeruginosa = test: Antibacterial activity against Pseudomonas aeruginosa NBRC 3080 after overnight incubation by medium dilution method; type: functional; procedure, shortened: as §1
Escherichia coli = test: Antibacterial activity against Escherichia coli NBRC l2734 after overnight incubation by medium dilution method; type: functional; procedure, shortened: as §1
[2] = Cytotoxicity against human RBC assessed induction of hemolysis at […] after 30 mins microtiter plate reader analysis; type: cell-based; conditions: erythrocyte, 0.5 h

MIC (Bacillus subtilis) [µg/mL]	MIC (Priestia megaterium) [µg/mL]	MIC [1] [µg/mL]	MIC (Staphylococcus aureus) [µg/mL]	MIC (Pseudomonas aeruginosa) [µg/mL]	MIC (Escherichia coli) [µg/mL]	Structure (SMILES)	Activity [2]
100 (≈ 72.3 µM)	100 (≈ 72.3 µM)	> 100	100 (≈ 72.3 µM)	> 100	> 100	CC(C)[C@@H]1NC(=O)[C@@H](Cc2ccc(O)cc2)NC(=O)[C@@H]2CCCN2C(=O)[C@@H](Cc2ccccc2)NC(=O)[C@H](C)NC(=O)[C@H](CCCN)NC(=O)[C@H](C(C)C)NC(=O)[C@@H](Cc2ccc(O)cc2)NC(=O)[C@@H]2CCCN2C(=O)[C@@H](Cc2ccccc2)NC(=O)[C@H](C)NC(=O)[C@H](CCCN)NC1=O	Non-toxic
> 100	> 100	> 100	> 100	> 100	> 100	CC(C)C[C@@H]1NC(=O)[C@H](CCCN)NC(=O)[C@H](C(C)C)NC(=O)[C@@H](Cc2ccc(O)cc2)NC(=O)[C@@H]2CCCN2C(=O)[C@@H](C)NC(=O)[C@H](CC(C)C)NC(=O)[C@H](CCCN)NC(=O)[C@H](C(C)C)NC(=O)[C@@H](Cc2ccc(O)cc2)NC(=O)[C@@H]2CCCN2C(=O)[C@@H](C)NC1=O	Non-toxic
> 50	> 50	> 50	> 50	> 50	> 50	CC(C)C[C@@H]1NC(=O)[C@H](C)NC(=O)[C@H](C(C)C)NC(=O)[C@@H](Cc2ccc(O)cc2)NC(=O)[C@@H]2CCCN2C(=O)[C@@H](Cc2ccccc2)NC(=O)[C@H](CC(C)C)NC(=O)[C@H](C)NC(=O)[C@H](C(C)C)NC(=O)[C@@H](Cc2ccc(O)cc2)NC(=O)[C@@H]2CCCN2C(=O)[C@@H](Cc2ccccc2)NC1=O	Non-toxic
12.5 (≈ 8.85 µM)	12.5 (≈ 8.85 µM)	25 (≈ 17.7 µM)	6.25 (≈ 4.43 µM)	> 100	> 100	CC(C)C[C@@H]1NC(=O)[C@H](CCCN)NC(=O)[C@H](C)NC(=O)[C@@H](Cc2ccc(O)cc2)NC(=O)[C@@H]2CCCN2C(=O)[C@@H](Cc2ccccc2)NC(=O)[C@H](CC(C)C)NC(=O)[C@H](CCCN)NC(=O)[C@H](C)NC(=O)[C@@H](Cc2ccc(O)cc2)NC(=O)[C@@H]2CCCN2C(=O)[C@@H](Cc2ccccc2)NC1=O	Non-toxic
6.25 (≈ 3.94 µM)	6.25 (≈ 3.94 µM)	6.25 (≈ 3.94 µM)	6.25 (≈ 3.94 µM)	50 (≈ 31.5 µM)	12.5 (≈ 7.88 µM)	CC(C)C[C@@H]1NC(=O)[C@H](CCCN)NC(=O)[C@H](C(C)C)NC(=O)[C@@H](Cc2ccc(O)cc2)NC(=O)[C@H](CCCNC(=N)N)NC(=O)[C@@H](Cc2ccccc2)NC(=O)[C@H](CC(C)C)NC(=O)[C@H](CCCN)NC(=O)[C@H](C(C)C)NC(=O)[C@@H](Cc2ccc(O)cc2)NC(=O)[C@H](CCCNC(=N)N)NC(=O)[C@@H](Cc2ccccc2)NC1=O	Non-toxic
12.5 (≈ 8.83 µM)	25 (≈ 17.7 µM)	50 (≈ 35.3 µM)	12.5 (≈ 8.83 µM)	> 100	> 100	CC(C)C[C@@H]1NC(=O)[C@H](CCCN)NC(=O)[C@H](C(C)C)NC(=O)[C@@H](Cc2ccc(O)cc2)NC(=O)[C@H](C)NC(=O)[C@@H](Cc2ccccc2)NC(=O)[C@H](CC(C)C)NC(=O)[C@H](CCCN)NC(=O)[C@H](C(C)C)NC(=O)[C@@H](Cc2ccc(O)cc2)NC(=O)[C@H](C)NC(=O)[C@@H](Cc2ccccc2)NC1=O	Non-toxic
25 (≈ 17.3 µM)	50 (≈ 34.5 µM)	50 (≈ 34.5 µM)	12.5 (≈ 8.63 µM)	> 100	> 100	CC(C)C[C@@H]1NC(=O)[C@H](CCCN)NC(=O)[C@H](C(C)C)NC(=O)[C@@H](Cc2ccc(O)cc2)NC(=O)[C@H](CO)NC(=O)[C@@H](Cc2ccccc2)NC(=O)[C@H](CC(C)C)NC(=O)[C@H](CCCN)NC(=O)[C@H](C(C)C)NC(=O)[C@@H](Cc2ccc(O)cc2)NC(=O)[C@H](CO)NC(=O)[C@@H](Cc2ccccc2)NC1=O	Non-toxic
12.5 (≈ 9.74 µM)	12.5 (≈ 9.74 µM)	25 (≈ 19.5 µM)	12.5 (≈ 9.74 µM)	> 100	> 100	CC(C)C[C@@H]1NC(=O)[C@H](CCCN)NC(=O)[C@H](C(C)C)NC(=O)[C@@H](C)NC(=O)[C@@H]2CCCN2C(=O)[C@@H](Cc2ccccc2)NC(=O)[C@H](CC(C)C)NC(=O)[C@H](CCCN)NC(=O)[C@H](C(C)C)NC(=O)[C@@H](C)NC(=O)[C@@H]2CCCN2C(=O)[C@@H](Cc2ccccc2)NC1=O (cyclo(L[dF]P[dA]V[Orn]L[dF]P[dA]V[Orn]))	Non-toxic
6.25 (≈ 4.26 µM)	6.25 (≈ 4.26 µM)	12.5 (≈ 8.52 µM)	6.25 (≈ 4.26 µM)	100 (≈ 68.1 µM)	100 (≈ 68.1 µM)	CC(C)C[C@@H]1NC(=O)[C@H](CCCN)NC(=O)[C@H](C(C)C)NC(=O)[C@@H](Cc2ccc(O)cc2)NC(=O)[C@@H]2CCCN2C(=O)[C@@H](Cc2ccccc2)NC(=O)[C@H](CC(C)C)NC(=O)[C@H](CCCN)NC(=O)[C@H](C(C)C)NC(=O)[C@@H](Cc2ccc(O)cc2)NC(=O)[C@@H]2CCCN2C(=O)[C@@H](Cc2ccccc2)NC1=O [GRATISIN]	Toxic
6.25 (≈ 4.09 µM)	6.25 (≈ 4.09 µM)	6.25 (≈ 4.09 µM)	6.25 (≈ 4.09 µM)	100 (≈ 65.4 µM)	25 (≈ 16.3 µM)	CC(C)C[C@@H]1NC(=O)[C@H](CCCN)NC(=O)[C@H](C(C)C)NC(=O)[C@@H](Cc2ccc(O)cc2)NC(=O)[C@H](CCCCN)NC(=O)[C@@H](Cc2ccccc2)NC(=O)[C@H](CC(C)C)NC(=O)[C@H](CCCN)NC(=O)[C@H](C(C)C)NC(=O)[C@@H](Cc2ccc(O)cc2)NC(=O)[C@H](CCCCN)NC(=O)[C@@H](Cc2ccccc2)NC1=O	Non-toxic
> 100	> 100	> 100	> 100	> 100	> 100	CC(C)C[C@@H]1NC(=O)[C@H](CCCN)NC(=O)[C@H](CCCCN)NC(=O)[C@@H](Cc2ccc(O)cc2)NC(=O)[C@@H]2CCCN2C(=O)[C@@H](Cc2ccccc2)NC(=O)[C@H](CC(C)C)NC(=O)[C@H](CCCN)NC(=O)[C@H](CCCCN)NC(=O)[C@@H](Cc2ccc(O)cc2)NC(=O)[C@@H]2CCCN2C(=O)[C@@H](Cc2ccccc2)NC1=O	Non-toxic
